Compounds with a hit are over-represented: about 1.7% of the library has one in this group of screens.
PABP polyA inh – PABP-poly(A) binding inhibition; PABP-poly(A) RNA binding, fluorescence polarization; inhibition, % at 35 µM; 290,000 compounds, 1% hits;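 note: calls also rest on retests at 20 µM and on dose response follow-up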
Target sequence (P11940 whole entry, looked up): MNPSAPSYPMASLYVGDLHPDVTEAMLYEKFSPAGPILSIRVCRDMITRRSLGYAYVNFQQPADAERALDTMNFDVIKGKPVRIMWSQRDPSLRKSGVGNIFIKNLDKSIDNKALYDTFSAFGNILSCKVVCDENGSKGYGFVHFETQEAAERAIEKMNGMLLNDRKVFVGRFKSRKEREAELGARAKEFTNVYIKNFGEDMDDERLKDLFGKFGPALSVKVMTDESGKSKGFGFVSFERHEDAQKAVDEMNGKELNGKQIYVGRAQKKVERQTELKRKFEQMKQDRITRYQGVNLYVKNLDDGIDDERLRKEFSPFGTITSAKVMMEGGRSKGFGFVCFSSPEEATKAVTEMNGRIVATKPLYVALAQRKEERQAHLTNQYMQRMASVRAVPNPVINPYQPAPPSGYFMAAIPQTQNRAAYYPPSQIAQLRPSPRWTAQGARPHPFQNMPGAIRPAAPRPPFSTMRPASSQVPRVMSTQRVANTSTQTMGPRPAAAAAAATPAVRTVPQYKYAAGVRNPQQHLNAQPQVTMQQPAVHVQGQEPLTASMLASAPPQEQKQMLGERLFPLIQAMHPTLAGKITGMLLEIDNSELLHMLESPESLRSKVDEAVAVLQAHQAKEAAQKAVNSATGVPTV
MT1-MMP act inh – blocks activation of human MT1-MMP; HT1080 RFP-PRO-GFP cells, GFP/RFP ratio fluorescence, overnight; percent of plate control window, DMSO zero; GFP/RFP ratio change, % at 20 µM; 360,000 compounds, 0.061% hits; AID 651647;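 active = GFP/RFP ratio change of at least 30% with cell ATP level not reduced by more than half and red fluorescence within 50% of control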
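Test system: HT1080 RFP-PRO-GFP cells; Benchmarks: DMSO and RFP-L50D-GFP cell wells; Timing: cells overnight before dosing, compound overnight, 37 °C, 5% CO2; Compound: one 20 µM compound dose with 1% DMSO; Read-out: GFP/RFP fluorescence ratio.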
SKN-1 block – C. elegans SKN-1 inhibition. C. elegans VP596 Pgst-4::GFP/RFP ratio, acrylamide-induced, 24 h. inhibition, % at 21.8 µM. 360,000 compounds, 0.49% hits. AID 624304;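 active = interference check ratio from 0.5 to 1.5 plus GFP to RFP signal ratio inhibition reaching or exceeding a fixed threshold, cut at about 30% in these data, passing the limit was not always enough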
PABP1 MLLE inh – inhibitors of microRNA-mediated deadenylation, human PABP1 MLLE binding; 360,000 compounds, 0.36% hits; P11940; GST-MLLE / FITC-PAM2 fluorescence polarization; inhibition, % at 20 µM; in the data active = inhibition above about 35%, passing the limit was not always enough
eIF4H inh – inhibitors of RNA binding by human eIF4H; Q15056; eIF4H fluorescence polarization binding assay; 290,000 compounds, 0.94% hits; inhibition, % at 35 µM; AID 2012;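 note: calls also rest on retests at 20 µM and on dose response follow-up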
Numbers stand for hits; i = inactive; ? = inconclusive; nt = not tested or not shown; + = active, no number. Unless noted, the rule behind the calls is not given here.

SMILES	PABP polyA inh	MT1-MMP act inh	SKN-1 block	PABP1 MLLE inh	eIF4H inh
CCc1nc2c(OCc3cc(Cl)cc(Cl)c3)cccn2c1N(C)C(=O)c1ccc(C)cc1	nt	i	i	i	nt
O=C(/C=C/c1ccco1)Oc1ccc(C(=S)N2CCOCC2)cc1	+	i	i	i	97
COC(=O)c1cc(O)cc(OC)c1C(=O)c1c(O)cc(C)cc1O	i	i	i	i	i
CCCCn1c(N)c(N(CCOC)C(=O)C(C)N2C(=O)c3ccccc3C2=O)c(=O)[nH]c1=O (stereo not given)	nt	i	i	i	nt
Cc1cccc(C#Cc2ccccc2)n1	nt	i	46	i	nt
COCCNC(=O)COc1ccc(C)cc1C(=O)c1cc(C#N)c(=O)n(C2CC2)c1	54.2	i	i	i	+
CSc1nc(=S)c2[nH]c(=S)[nH]c2[nH]1	59	i	i	i	92
COc1ccc(NS(=O)(=O)c2ccc(C)c(NC(=O)CNC(=O)c3ccco3)c2)cc1	nt	i	i	i	nt
CCOC(=O)C1Nc2ccc(C(=O)O)cc2C2C=CCC12 (stereo not given)	94	i	i	50	96
COc1ccc(OC)c(N2C(=O)[C@@H]3C(c4ccccc4Cl)=NO[C@@H]3C2=O)c1	61	i	i	i	81
CCCCn1c(N)c(C(=S)NC(=O)CC(C)(C)C)c(=O)n(C)c1=O	i	i	i	48	i
c1ccc(N2CCN(c3cnc4ccccc4n3)CC2)cc1	i	i	47	i	i
COc1ccc2nc(/C(C#N)=C\c3ccc(Oc4ccc([N+](=O)[O-])cn4)cc3)[nH]c2c1	+	i	i	i	84
Cc1ccc2nc(/C(C#N)=C\c3ccc(Oc4ccc([N+](=O)[O-])cn4)cc3)[nH]c2c1	i	i	i	i	?
CNC(=O)c1ccsc1NC(=O)c1sc2ccccc2c1Cl	52	i	i	i	54
Cc1cc(C)n(-c2ccc(S(=O)(=O)N3CCOCC3)cc2[N+](=O)[O-])n1	i	i	i	i	i
COc1cc(C(=O)Nc2cccc(-c3cn4cccnc4n3)c2)cc(OC)c1OC	i	i	i	i	i
O=C(N/N=C/c1sc(=O)[nH]c1-[n+]1ccccc1)c1ccccc1[O-]	i	i	i	61	i
CC(C)CCN1C(=O)c2ccc(C(=O)OCC(=O)N(CC(C)C)C3CCS(=O)(=O)C3)cc2C1=O (stereo not given)	nt	i	i	i	nt
Cc1onc(-c2c(F)cccc2Cl)c1C(=O)NC(=S)NC1CCS(=O)(=O)C1 (stereo not given)	i	i	i	47	i
O=C(Nc1ccc(Br)c(Cl)c1)c1ccco1	i	i	86	i	i
O=[N+]([O-])c1cccc2ccc(/C=C/c3ccc(F)cc3)nc12	i	i	36.5	i	i
Cc1cc(C)c(NC(=O)C2CCCN2CCOC(=O)c2ccccc2)c(C)c1 (stereo not given)	i	i	i	i	i
Cc1cccc(CNc2ccc(S(=O)(=O)N3CCCCC3)cc2)c1	nt	i	i	i	nt
COc1cccc(NC(=O)CN2C(=O)NC3(CCc4ccccc43)C2=O)c1 (stereo not given)	nt	i	i	i	nt
SMILES	PABP polyA inh	MT1-MMP act inh	SKN-1 block	PABP1 MLLE inh	eIF4H inh
COc1ccc(C(=O)N/N=C/c2sc(N3CCOCC3)nc2-c2ccccc2)cc1OC	i	i	i	i	i
CC1(c2ccccc2)NC(=O)N(CC(=O)NNC(=O)c2cccc(Cl)c2)C1=O (stereo not given)	nt	i	i	i	nt
O=C(O)CCN1C(=O)/C(=C\c2ccc(-c3nc4ccccc4s3)o2)SC1=S	92.5	i	i	i	101.3
COc1cc(N=Nc2ccc3ccccc3c2)ccc1O	i	i	i	i	i
CC(C)(CS(=O)(=O)[O-])NC(=O)CC[N+](C)(C)CCO	50.6	i	i	i	87.8
CC(=O)c1cccc(NC(=S)NC(=O)c2ccccc2C)c1	i	i	i	i	i
Cc1onc(-c2ccccc2)c1C(=O)N1CCN(C/C=C/c2ccccc2)CC1	71	i	i	i	28
CC(=O)c1ccc(OCc2cc(C(=O)NC(C)CCn3cccn3)no2)cc1 (stereo not given)	i	i	i	i	i
C[C@H](c1ccccc1)N1C[C@H](COCc2ccccc2)Oc2cc(N3CC[C@H](N(C)C)C3)ccc2S1(=O)=O	nt	i	i	nt	nt
O=C(O)C1Sc2[nH]c(=O)sc2C2c3cc(Cl)ccc3OC(=O)C12 (stereo not given)	74	i	i	i	i
O=[N+]([O-])c1ccc2[nH]c(O)c(N=NC(=S)NCC3CCCO3)c2c1 (stereo not given)	i	i	i	i	i
COc1ccccc1/C=C/CN1CCC(n2nccc2NC(=O)C2CC2)CC1	i	i	i	i	i
O=C(NC(=S)Nc1cccc(Cl)c1N1CCCCC1)c1ccco1	i	i	i	i	i
O=C(Cn1cnnn1)NCc1ccccc1	i	i	i	i	i
CCOC(=O)c1c(NC(=O)CN2CCN(C)CC2)sc(C(=O)Nc2ccccc2)c1C	i	i	i	i	i
O=C(O)CCNc1ccc2c(c1)OCCO2	89	i	i	i	83
CC1CC1C(=O)OCC(=O)Nc1ccc2[nH]c(=O)[nH]c2c1 (stereo not given)	18	i	i	i	?
O=C(CCCN1C(=O)/C(=C\c2ccccc2)SC1=S)Nc1ccc(O)cc1C(=O)O	i	i	i	i	i
CCOc1cc(N2CCOCC2)c(OCC)cc1NC(=O)CN1CCCC(C)C1 (stereo not given)	77	i	i	i	?
Cc1c(C(=O)Nc2cccc(Cl)c2)c2ccccn2c1CCc1ccncc1	85	i	i	i	?
Cc1c(Cl)cccc1NC(=S)NNc1ncc(C(F)(F)F)cc1Cl	i	i	i	36.5	i
NC(=O)CC(NC(=O)Cc1cccc2ccccc12)c1ccc(N2CCCCCC2)c([N+](=O)[O-])c1 (stereo not given)	i	i	i	i	i
COc1ccccc1NS(=O)(=O)c1ccc(O)c(NC(=S)NCC2CCCO2)c1 (stereo not given)	i	i	i	40	i
O=C1C2C3C=CC(C4CC34)C2C(=O)N1/N=C/c1ccc(-c2ccc(F)cc2[N+](=O)[O-])o1 (stereo not given)	i	i	i	i	i
Oc1ccc(N=Nc2ccc3ccccc3c2)cc1	i	i	46	i	i
SMILES	PABP polyA inh	MT1-MMP act inh	SKN-1 block	PABP1 MLLE inh	eIF4H inh
CC(=O)N1CCc2[nH]c3ccc(C)cc3c2C1	35	i	i	i	?
CCOc1ccccc1NC(=O)CCCc1ccc(OC)c(C)c1	i	i	i	i	i
CC(C)S(=O)(=O)C1=NSC2=NC(=O)/C(=C\c3ccc(-c4cccc(C(=O)O)c4)o3)C(=N)N21	+	i	i	i	i
CCCCc1ccc(-c2csc(/C(C#N)=C\c3ccco3)n2)cc1	i	i	i	i	55
CS(=O)(=O)c1ccc(CNC(=O)C2(C(F)(F)F)C/C(=C\Cc3ccccc3)CCCO2)cc1 (stereo not given)	nt	i	i	i	nt
COc1cc2c(cc1OC)CN(C(=O)C1CCN(S(=O)(=O)c3ccccc3F)CC1)CC2	i	i	i	i	i
Cc1c(NC(=O)COC(=O)Cc2ccc(Br)cc2)c(=O)n(-c2ccccc2)n1C	nt	i	i	i	nt
CCC(CC)C(=O)Nc1cc([N+](=O)[O-])ccc1F	i	i	i	i	i
CCn1c(CSc2ncn[nH]2)nc2cc(C(=O)O)ccc21	i	i	i	i	i
Cc1nn(C)cc1CN(C)S(=O)(=O)c1cccc([N+](=O)[O-])c1	i	i	i	i	i
